Measured values from ChEMBL document CHEMBL1145520, “RAS-RAF-MEK-dependent oxidative cell death involving voltage-dependent anion channels” (Nature, 2007).
The source made the active and inactive calls. The calls are words filed in the database; no cut-off is given here.

How the values were obtained:
[1] = target: T1, Mitogen-activated protein kinase; ERK1/ERK2 (Homo sapiens) (UniProt P27361+P28482); experiment: Effect on ERK1/2 phosphorylation in human TC32 cells by Western blot; format: cell-based
T1 sequence (P27361 whole entry, looked up): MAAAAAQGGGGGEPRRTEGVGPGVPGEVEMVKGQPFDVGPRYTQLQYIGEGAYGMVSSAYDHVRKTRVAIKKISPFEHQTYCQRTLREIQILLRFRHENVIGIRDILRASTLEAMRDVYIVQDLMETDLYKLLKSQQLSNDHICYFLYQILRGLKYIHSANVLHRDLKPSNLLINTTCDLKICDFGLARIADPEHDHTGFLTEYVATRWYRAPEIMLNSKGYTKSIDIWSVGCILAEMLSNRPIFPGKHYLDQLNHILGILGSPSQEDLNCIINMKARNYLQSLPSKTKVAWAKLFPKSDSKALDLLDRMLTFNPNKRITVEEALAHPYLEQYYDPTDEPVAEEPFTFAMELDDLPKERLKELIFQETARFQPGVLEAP
T1 sequence (P28482 whole entry, looked up): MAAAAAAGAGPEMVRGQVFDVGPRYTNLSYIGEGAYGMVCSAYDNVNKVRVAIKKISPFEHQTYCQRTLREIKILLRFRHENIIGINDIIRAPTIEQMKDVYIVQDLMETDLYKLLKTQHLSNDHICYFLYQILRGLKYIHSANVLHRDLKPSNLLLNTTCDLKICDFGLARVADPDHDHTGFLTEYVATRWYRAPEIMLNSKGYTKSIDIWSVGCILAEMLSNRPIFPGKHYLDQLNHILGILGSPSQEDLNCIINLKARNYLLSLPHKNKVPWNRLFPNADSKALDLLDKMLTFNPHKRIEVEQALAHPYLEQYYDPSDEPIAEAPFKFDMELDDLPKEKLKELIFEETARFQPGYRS
Procedure, shortened: (§1)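 Washed cells were lysed in pH 7.4 HEPES buffer containing orthovanadate, NaF, pyrophosphate, β-glycerophosphate and protease inhibitors. Lysates were run on SDS-PAGE, transferred to PVDF and blocked 1 h at room temperature. Blots were probed with a multiplex phospho-signalling antibody cocktail and read by infrared fluorescence scanning.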

[2] = test system: HeLa; experiment: Induction of PARP1 cleavage in human HeLa cells; format: functional, cell-based
Procedure, shortened: (§2)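 Cells were left untreated or given staurosporine or erastin for 6 or 8 h. Lysates were analysed by western blot for full-length and cleaved PARP1, with actin as loading control.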

[3] = test system: BJ; experiment: Prevention of induction of cell death in human BJ cells expressing TERT, LT, ST and RAS G12V mutant genes cells after 24 hrs in presence of butylated hydroxytoluene; format: functional, cell-based
Procedure, shortened: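 BJ-TERT/LT/ST/RASV12 cells treated 24 h with erastin across roughly 1–2.5 µM, together with DMSO or an antioxidant (α-tocopherol, BHT or β-carotene). Viability read afterwards.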

[4] = test system: HOS; experiment: Induction of cell death in human HOS cells; format: functional, cell-based
[5] = test system: BJ; experiment: Increase in intracellular oxidative species in human BJ cells expressing TERT, LT, ST and RAS G12V mutant genes cells at 4.6 uM; format: functional, cell-based
Procedure, shortened: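 Cells seeded at 3 × 10^5 per 60 mm dish were grown overnight, then exposed to 4.6 erastin for 2–12 h; H2O2 for 5 min served as positive control. Cells were loaded with H2DCF-DA for 10 min, trypsinized, PBS-washed and stained with propidium iodide. Read-out was flow cytometry as percent of cells with DCF fluorescence in gate M1; n = 2.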

[6] = test system: SJSA-1; experiment: Induction of cell death in human SJSA1 cells; format: functional, cell-based
[7] = test system: HT-1080; experiment: Suppression of induction of cell death in human HT1080 cells at […] by Alamar Blue assay in presence of in presence of alpha-tocopherol; format: functional, cell-based
[8] = test system: HT-1080; experiment: Induction of cell death in human HT1080 cells in presence of U0126 by trypan blue exclusion method; format: functional, cell-based
[9] = test system: HT-1080; experiment: Induction of cell death in human HT1080 cells in presence of PD-98059 by trypan blue exclusion method; format: functional, cell-based
[10] = test system: HT-1080; experiment: Induction of cell death in human HT1080 cells in presence of MEK 1/2 inhibitor by trypan blue exclusion method; format: functional, cell-based
[11] = target: T1, Mitogen-activated protein kinase; ERK1/ERK2 (Homo sapiens); experiment: Effect on ERK1/2 phosphorylation in TERT expressing human BJ cells by Western blot; format: cell-based; procedure, shortened: as §1
[12] = target: T1, Mitogen-activated protein kinase; ERK1/ERK2 (Homo sapiens); experiment: Effect on ERK1/2 phosphorylation in human A673 cells by Western blot; format: cell-based; procedure, shortened: as §1
[13] = Induction of cell death in human A431NS cells; format: functional
[14] = test system: BJ; experiment: Induction of cell death in human BJ cells expressing TERT, LT, ST and RAS G12V mutant genes cells in presence of PD-98059 by trypan blue exclusion method; format: functional, cell-based
[15] = test system: HT-1080; experiment: Suppression of induction of cell death in human HT1080 cells at […] by Alamar Blue assay in presence of butylated hydroxytoluene; format: functional, cell-based
[16] = target: T1, Mitogen-activated protein kinase; ERK1/ERK2 (Homo sapiens); experiment: Effect on ERK1/2 phosphorylation in human BJ cells expressing TERT, LT, ST and RAS G12V mutant genes cells by Western blot; format: cell-based; procedure, shortened: as §1
[17] = test system: SVR; experiment: Induction of cell death in human SVR cells; format: functional, cell-based
[18] = Induction of cell death in human Hs925.T cells; format: functional, cell-based
[19] = test system: C-33-A; experiment: Induction of cell death in human C33A cells; format: functional, cell-based
[20] = test system: A673; experiment: Induction of cell death in human A673 cells; format: functional, cell-based
[21] = test system: HeLa; experiment: Induction of pro-caspase 3 cleavage in human HeLa cells; format: functional, cell-based
Procedure, shortened: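 Cells either untreated, given staurosporine, or given erastin for 6–10 h, then lysed in HEPES pH 7.4 buffer with phosphatase and protease inhibitors. Lysates run on SDS-PAGE, blotted to PVDF, probed with antibodies detecting active caspase-3, with actin as loading control. Bands read on infrared imager.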

[22] = test system: U-937; experiment: Induction of cell death in human U937 cells; format: functional, cell-based
[23] = test system: Calu-1; experiment: Inhibition of human Calu1 cells expressing KRAS with activating mutations by trypan blue exclusion assay; format: functional, cell-based
Procedure, shortened: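 Calu-1 lung carcinoma cells (activating KRAS mutation) treated with erastin dilutions. Viability measured by Trypan blue exclusion with an automated cell viability analyser after trypsinization and resuspension in growth medium. IC50 derived from the dose series.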

[24] = Induction of cell death in human MX2 cells; format: functional, cell-based
[25] = test system: BJ; experiment: Induction of cell death in human BJ cells expressing TERT, LT, ST and RAS G12V mutant genes cells in presence of MEK 1/2 inhibitor by trypan blue exclusion method; format: functional, cell-based
Procedure, shortened: (§3)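 BJ-TERT/LT/ST/RASV12 cells were co-treated for 48 h with 1.5 µM erastin plus 20 µM U0126, 10 µM MEK inhibitor I or 50 µM MEK1/2 inhibitor. Viability was measured by automated Trypan blue exclusion of trypsinized cells resuspended in growth medium; n = 2 or 3.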

[26] = target: T1, Mitogen-activated protein kinase; ERK1/ERK2 (Homo sapiens); experiment: Effect on ERK1/2 phosphorylation in human SW872 cells by Western blot; format: cell-based; procedure, shortened: as §1
[27] = test system: SK-ES1; experiment: Induction of cell death in human SK-ES-1 cells; format: functional, cell-based
[28] = test system: HT-1080; experiment: Suppression of induction of cell death in human HT1080 cells at […] by Alamar Blue assay in presence of glutathione; format: functional, cell-based
[29] = test system: HT-1080; experiment: Induction of cell death in human HT1080 cells in presence of MEK inhibitor 2 by trypan blue exclusion method; format: functional, cell-based
[30] = test system: HT-1080; experiment: Induction of PARP1 cleavage in human HT1080 cells; format: functional, cell-based; procedure, shortened: as §2
[31] = Induction of cell death in human SKUT cells; format: functional, cell-based
[32] = test system: LNCaP; experiment: Induction of cell death in human LNCaP cells; format: functional, cell-based
[33] = test system: BJ; experiment: Induction of PARP1 cleavage in human BJ cells expressing TERT, LT, ST and RAS G12V mutant genes cells after 14 hrs; format: functional, cell-based
Procedure, shortened: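 BJ-TERT/LT/ST/RASV12 cells (3 × 10^6 per dish) were incubated overnight at 37 °C, 5% CO2, then given erastin for 6–26 h. Untreated cells and staurosporine (6 h) or camptothecin (18 h) served as comparators. Full-length and cleaved PARP1 were detected by western blot.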

[34] = test system: SW872; experiment: Induction of cell death in human SW872 cells; format: functional
[35] = target: T1, Mitogen-activated protein kinase; ERK1/ERK2 (Homo sapiens); experiment: Effect on ERK1/2 phosphorylation in human HL60 cells by Western blot; format: cell-based; settings: HL-60; procedure, shortened: as §1
[36] = test system: BJ; experiment: Induction of cell death in human BJ cells expressing TERT, LT, ST and RAS G12V mutant genes in presence of U0126 by trypan blue exclusion method; format: functional, cell-based; procedure, shortened: as §3

In the case of `CCOc1ccccc1-n1c(C(C)N2CCN(C(=O)COc3ccc(Cl)cc3)CC2)nc2ccccc2c1=O` (configuration not stated) [ERASTIN], the Activity [1] is reported as 0.12 a.u, the Activity [2] is reported as “inactive” and the Activity [3] is reported as “Active”. The Activity [4] was 100%, the EC50 ([4]; Homo sapiens, HOS) was 17 µM and the Activity [5] was “Active”. For the same compound, the Activity [6] was 100%, the EC50 ([6]; Homo sapiens, SJSA-1) was 12 µM and the Activity [7] was “Active”. The IC50 [8] was 3.4 µM, the IC50 [9] was 1 µM and the IC50 [10] was 6 µM. The Activity [11] was 0.09 a.u, the Activity [12] was 0.66 a.u and the Activity [13] was 0%. The IC50 [14] was 0.9 µM, the Activity [15] was “Active” and the Activity [16] was 0.92 a.u. The Activity [17] was 20%, the EC50 ([17]; Mus musculus, SVR) was 2.5 µM and the Activity [18] was 83%. For the same compound, the EC50 ([18]; Homo sapiens) was 17 µM, the Activity [19] was 21% and the EC50 ([19]; Homo sapiens, C-33-A) was 0.6 µM. For the same compound, the Activity [20] was 54%, the EC50 ([20]; Homo sapiens, A673) was 30 µM and the Activity [21] was “inactive”. The Activity [22] was 73%, the EC50 ([22]; Homo sapiens, U-937) was 10 µM and the IC50 [23] was 4 µM. The Activity [24] was 71%, the EC50 ([24]; Homo sapiens, MX2) was 18 µM and the IC50 [25] was 2 µM. The Activity [26] was 0.12 a.u, the Activity [27] was 96% and the EC50 ([27]; Homo sapiens, SK-ES1) was 7 µM. For the same compound, the Activity [28] was “Active”, the IC50 [29] was 1.3 µM and the Activity [30] was “inactive”. The Activity [31] was 73%, the EC50 ([31]; Homo sapiens, SKUT) was 4 µM and the Activity [32] was 32%. For the same compound, the EC50 ([32]; Homo sapiens, LNCaP) was 6 µM, the Activity [33] was “inactive” and the Activity [34] was 0%. It also gave an Activity [35] of 0.1 a.u and an IC50 [36] of 31.2 µM.
